Measured values gathered from unrelated publications.
Target: Phosphorylase b kinase gamma catalytic chain, liver/testis isoform (PHKG2, Homo sapiens, UniProt P15735)
Sequence (P15735 1-406, as in one of the studies): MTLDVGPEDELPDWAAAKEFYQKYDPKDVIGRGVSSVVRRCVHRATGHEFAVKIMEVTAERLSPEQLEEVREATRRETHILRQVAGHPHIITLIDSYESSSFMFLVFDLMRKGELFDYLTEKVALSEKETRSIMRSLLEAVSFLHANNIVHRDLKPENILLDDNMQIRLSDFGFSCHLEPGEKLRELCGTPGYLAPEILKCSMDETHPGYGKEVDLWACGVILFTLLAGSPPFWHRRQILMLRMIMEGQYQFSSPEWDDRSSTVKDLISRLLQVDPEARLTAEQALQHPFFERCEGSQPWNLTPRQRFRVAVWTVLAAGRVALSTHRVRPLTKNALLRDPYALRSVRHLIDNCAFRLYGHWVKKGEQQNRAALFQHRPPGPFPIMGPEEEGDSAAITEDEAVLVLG

With c1cncc(-c2cccc(Nc3nccc(NC4CCCCC4)n3)c2)c1 the remaining binding was 71% (binding; competition with immobilised ligand; 10 µM).
O=C(NCCCN1CCOCC1)c1ccc(Nc2ncc(Cl)c(-c3ccc(Cl)s3)n2)cc1 gave a remaining binding of 60% (binding; competition with immobilised ligand; 1 µM).
CN(C)c1nccc(-c2cnc3ncccn23)n1 has a remaining binding of 89% (binding; 1 µM).
COc1cnc(Nc2cccc(S(N)(=O)=O)c2)nc1N1CCN(c2ccccc2)C(=O)C1 gave a remaining binding of 100% (binding; competition with immobilised ligand; 1 µM).
The remaining binding of CNC(=O)Nc1ccc2c(c1)[C@@]1(CC2)OC(=O)N(CC(=O)N(Cc2ccc(F)cc2)[C@@H](C)C(F)(F)F)C1=O is reported as 100% (cell-free assay; competition with immobilised ligand; 1 µM).
The remaining binding of C=CC(=O)N1CCC(C(=O)NCC(=O)N2CCN(c3nc(-c4cnc(N)nc4C(F)F)nc(N4CCOCC4)n3)CC2)CC1 is reported as 89% (binding; competition with immobilised ligand; 1 µM).
O=C(N1CCS(=O)(=O)CC1)N1C[C@H](c2ccc(OC(F)(F)F)cc2)C[C@H](c2nc(C3CC3)no2)C1 has a remaining binding of 100% (cell-free assay; competition with immobilised ligand; 1 µM).
With CN(c1nccc(-c2cnn3ncccc23)n1)C1CC1 the remaining binding was 81% (binding; 1 µM).
For COc1cnc(Nc2cccc(S(N)(=O)=O)c2)nc1N1CCN(c2ccccc2)CC1, the remaining binding was 82% (binding; competition with immobilised ligand; 1 µM).
The remaining binding of Cc1c[nH]c2nccc(Oc3c(F)cc(Nc4cc(Cl)nc(N)n4)cc3F)c12 is reported as 89% (cell-free assay; competition with immobilised ligand; 0.1 µM).
The remaining binding of COc1ccnn2ncc(-c3ccnc(N(C)C)n3)c12 is reported as 82% (binding; 1 µM).
FC(F)(F)Oc1cccc(-c2cnc3ccc(-c4ccncc4)nn23)c1 gave a remaining binding of 22% (cell-free assay; competition with immobilised ligand; 5 µM).
O=C(NCCCN1CCOCC1)c1ccc(Nc2nccc(-c3cc4ccccc4s3)n2)cc1 has a remaining binding of 33% (binding; competition with immobilised ligand; 1 µM).
For O=C(Nc1ccc(Oc2ccc(F)cc2)cc1)N1CCc2ncccc2[C@H]1c1ccc(F)cc1, the remaining binding was 100% (cell-free assay; competition with immobilised ligand; 1 µM).
For O=C(c1ccc(Nc2ncc(Cl)c(-c3cc4ccccc4s3)n2)cc1)N1CCC(N2CCCC2)CC1, the remaining binding was 74% (binding; competition with immobilised ligand; 1 µM).
With N[C@H]1CCN(c2nccc(-c3cnn4ncccc34)n2)C1 the remaining binding was 77% (binding; 1 µM).
With Cc1cc(-n2nc(Cc3cc(F)cc(C(F)(F)F)c3)nc2C)ccc1C(N)=O the remaining binding was 100% (cell-free assay; competition with immobilised ligand; 1 µM).
F[C@@H]1CCN(c2nccc(-c3cnn4ncccc34)n2)C1 gave a remaining binding of 100% (binding; 1 µM).
With O=C(Nc1c[nH]nc1C(=O)NC1CCNCC1)c1cc(F)cc(F)c1 the remaining binding was 100% (binding; competition with immobilised ligand; 1 µM).
CCS(=O)(=O)c1cc2cc(C[C@@](O)(CC(C)(C)c3ccc(F)cc3C(N)=O)C(F)(F)F)[nH]c2cn1 gave a remaining binding of 100% (cell-free assay; competition with immobilised ligand; 1 µM).
With C[C@@H]1CCN(c2nccc(-c3cnn4ncccc34)n2)C1 the remaining binding was 72% (binding; 1 µM).
